Reference: ChEMBL document CHEMBL5126614 (ACS Med Chem Lett, 2022)
Active and inactive are the calls of the source. No cut-off for these calls is given here.

Key:
Macaca mulatta = species: Macaca mulatta; test: Selectivity ratio of EC50 for rhesus monkey GCGR to EC50 for rhesus monkey GLP1R
[1] = Solubility of compound at pH 3 to 5; assay type: physicochemical; details: buffer
[2] = Solubility of compound at pH 7; assay type: physicochemical; details: buffer
Homo sapiens = species: Homo sapiens; test: Selectivity ratio of EC50 for human GCGR expressed in frozen cells to EC50 for human GLP1R expressed in frozen cells; assay type: cell-based
[3] = Agonist activity at rhesus monkey GCGR; design: species or system Macaca mulatta
[4] = Agonist activity at rhesus monkey GLP1R; design: species or system Macaca mulatta
[5] = Solubility of compound at pH 8; assay type: physicochemical; details: buffer
Dipeptidyl peptidase 4 = Dipeptidyl peptidase 4 (Homo sapiens, UniProt P27487); test: Stability of compound assessed as DPP4 (unknown origin)-mediated hydrolysis; assay type: ADME
Method in brief: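 Peptide incubated overnight at 37 °C with DPP-IV enzyme. Stability judged by receptor bioactivity measured after incubation.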

Rhesus monkey [6] = test: Anti-obesity activity in type 2 diabetes rhesus monkey model assessed as weight loss at 3 ug/kg, sc qd for 3 weeks relative to control; assay type: functional, Macaca mulatta; details: dose 3 µg/kg
Rhesus monkey [7] = test: Anti-obesity activity in type 2 diabetes rhesus monkey model assessed as reduction in cumulative food intake at 3 ug/kg, sc qd for 3 weeks and measured daily for 21 days relative to baseline; assay type: functional, Macaca mulatta; design: scale not given: the % may be the effect or the level left; details: dose 3 µg/kg
Rhesus monkey [8] = test: Antidiabetic activity in type 2 diabetes rhesus monkey model assessed as reduction in fasting glucose level at 3 ug/kg, sc qd for 3 weeks and measured on day 22 by intravenous glucose tolerance test; assay type: functional, organism-based; details: Macaca mulatta, dose 3.0 µg/kg, time 22.0 day
Method in brief: (§1)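 Type 2 diabetic rhesus monkeys received daily dosing for 3 weeks, alongside vehicle and a liraglutide benchmark at 30 μg/kg. Fasting plasma glucose was compared with baseline or vehicle, and fasting insulin with vehicle.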

Rhesus monkey [9] = test: Anti-obesity activity in type 2 diabetes rhesus monkey model assessed as increase in FGF21 expression at 3 ug/kg, sc qd for 3 weeks and measured on day 22 relative to baseline; assay type: functional, Macaca mulatta; details: dose 3 µg/kg, time 22 day
Rhesus monkey [10] = test: Anti-obesity activity in type 2 diabetes rhesus monkey model assessed as increase in free fatty acid level at 3 ug/kg, sc qd for 3 weeks and measured on day 22 relative to control; assay type: functional, Macaca mulatta; details: dose 3 µg/kg, time 22 day
Rhesus monkey [11] = test: Antidiabetic activity in type 2 diabetes rhesus monkey model assessed as reduction in fasting insulin level at 3 ug/kg, sc qd for 3 weeks and measured on day 22 relative to control; assay type: functional, Macaca mulatta; design: scale not given: the % may be the effect or the level left; details: dose 3 µg/kg, time 22 day; method in brief: as §1
Rhesus monkey [12] = test: Antidiabetic activity in type 2 diabetes rhesus monkey model assessed as HOMA-IR at 3 ug/kg, sc qd for 3 weeks and measured on day 22 (reference value: 9.6 +/- 1.9); assay type: functional, Macaca mulatta; details: dose 3 µg/kg, time 22 day
[13] = AUC (0 to infinity) in Wistar-Han rat at 0.1 mg/kg, iv by LC-MS analysis; assay type: ADME, organism-based; design: time infinity, dose 0.1 mg/kg, route iv; details: in vivo
Method in brief: (§2)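 Single IV or SC dose in male Wistar Han naïve rats and in rhesus monkeys, n = 3 animals per group. Peptide formulated in mannitol buffer (5% mannitol, 5 mM sodium phosphate, pH 8). Plasma concentration–time profiles were measured and peptide levels quantified by LCMS assay.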

[14] = Plasma clearance in Wistar-Han rat at 0.1 mg/kg, iv by LC-MS analysis; assay type: ADME, organism-based; method in brief: as §2
[15] = Volume of distribution at steady state in Wistar-Han rat at 0.1 mg/kg, iv by LC-MS analysis; assay type: ADME, organism-based; details: in vivo, read-out: Vdss; method in brief: as §2
[16] = Elimination half life in Wistar-Han rat at 0.1 mg/kg, iv by LC-MS analysis; assay type: ADME, organism-based; details: in vivo, read-out: beta t1/2 (converted); method in brief: as §2
[17] = AUC (0 to infinity) in Wistar-Han rat at 0.2 mg/kg, sc by LC-MS analysis; assay type: ADME, organism-based; design: time infinity, dose 0.2 mg/kg, route sc; details: in vivo; method in brief: as §2
[18] = Cmax in Wistar-Han rat at 0.2 mg/kg, sc by LC-MS analysis; assay type: ADME, organism-based; design: dose 0.2 mg/kg, route sc; details: in vivo; method in brief: as §2
[19] = Tmax in Wistar-Han rat at 0.2 mg/kg, sc by LC-MS analysis; assay type: ADME, organism-based; details: in vivo; method in brief: as §2
[20] = Bioavailability in Wistar-Han rat at 0.2 mg/kg, sc by LC-MS analysis; assay type: ADME, organism-based; details: in vivo; method in brief: as §2
Rhesus monkey [21] = test: Potency index, ratio of compound to liraglutide anti-obesity activity in type 2 diabetes rhesus monkey model assessed as reduction in body weight; assay type: functional, Macaca mulatta
[22] = AUC (0 to infinity) in rhesus monkey at 0.01 mg/kg, iv by LC-MS analysis; assay type: ADME, organism-based, Macaca mulatta; design: time infinity, dose 0.01 mg/kg, route iv; details: in vivo; method in brief: as §2
[23] = Plasma clearance in rhesus monkey at 0.01 mg/kg, iv by LC-MS analysis; assay type: ADME, organism-based, Macaca mulatta; method in brief: as §2
[24] = Volume of distribution at steady state in rhesus monkey at 0.01 mg/kg, iv by LC-MS analysis; assay type: ADME, organism-based, Macaca mulatta; details: in vivo, read-out: Vdss; method in brief: as §2
[25] = Terminal half life in rhesus monkey at 0.01 mg/kg, iv by LC-MS analysis; assay type: ADME, organism-based, Macaca mulatta; details: in vivo, read-out: beta t1/2 (converted); method in brief: as §2
[26] = AUC (0 to infinity) in rhesus monkey at 0.05 mg/kg, sc by LC-MS analysis; assay type: ADME, organism-based, Macaca mulatta; design: time infinity, dose 0.05 mg/kg, route sc; details: in vivo; method in brief: as §2
[27] = Cmax in rhesus monkey at 0.05 mg/kg, sc by LC-MS analysis; assay type: ADME, organism-based, Macaca mulatta; design: dose 0.05 mg/kg, route sc; details: in vivo; method in brief: as §2
[28] = Tmax in rhesus monkey at 0.05 mg/kg, sc by LC-MS analysis; assay type: ADME, organism-based, Macaca mulatta; details: in vivo; method in brief: as §2
[29] = Bioavailability in rhesus monkey at 0.05 mg/kg, sc by LC-MS analysis; assay type: ADME, organism-based, Macaca mulatta; details: in vivo; method in brief: as §2
Rhesus monkey [30] = test: Potency index, ratio of compound to liraglutide anti-obesity activity in type 2 diabetes rhesus monkey model assessed as […] in FGF21 expression; assay type: functional, Macaca mulatta
[31] = Toxicity in rat; details: in vivo
[32] = Toxicity in rhesus monkey; design: species or system Macaca mulatta; details: in vivo
Rhesus monkey [33] = test: Antidiabetic activity in type 2 diabetes rhesus monkey model assessed as increase in total adiponectin level at 3 ug/kg, sc qd for 3 weeks and measured on day 22; details: Macaca mulatta, dose 3.0 µg/kg, time 22.0 day
Rhesus monkey [34] = test: Anti-obesity activity in type 2 diabetes rhesus monkey model assessed as increase in fasting ketone beta-hydroxybutyrate level at 3 ug/kg, sc qd for 3 weeks and measured on day 22 relative to control; details: dose 3 µg/kg, time 22 day

Chain of Dipeptidyl peptidase 4 (P27487 whole entry): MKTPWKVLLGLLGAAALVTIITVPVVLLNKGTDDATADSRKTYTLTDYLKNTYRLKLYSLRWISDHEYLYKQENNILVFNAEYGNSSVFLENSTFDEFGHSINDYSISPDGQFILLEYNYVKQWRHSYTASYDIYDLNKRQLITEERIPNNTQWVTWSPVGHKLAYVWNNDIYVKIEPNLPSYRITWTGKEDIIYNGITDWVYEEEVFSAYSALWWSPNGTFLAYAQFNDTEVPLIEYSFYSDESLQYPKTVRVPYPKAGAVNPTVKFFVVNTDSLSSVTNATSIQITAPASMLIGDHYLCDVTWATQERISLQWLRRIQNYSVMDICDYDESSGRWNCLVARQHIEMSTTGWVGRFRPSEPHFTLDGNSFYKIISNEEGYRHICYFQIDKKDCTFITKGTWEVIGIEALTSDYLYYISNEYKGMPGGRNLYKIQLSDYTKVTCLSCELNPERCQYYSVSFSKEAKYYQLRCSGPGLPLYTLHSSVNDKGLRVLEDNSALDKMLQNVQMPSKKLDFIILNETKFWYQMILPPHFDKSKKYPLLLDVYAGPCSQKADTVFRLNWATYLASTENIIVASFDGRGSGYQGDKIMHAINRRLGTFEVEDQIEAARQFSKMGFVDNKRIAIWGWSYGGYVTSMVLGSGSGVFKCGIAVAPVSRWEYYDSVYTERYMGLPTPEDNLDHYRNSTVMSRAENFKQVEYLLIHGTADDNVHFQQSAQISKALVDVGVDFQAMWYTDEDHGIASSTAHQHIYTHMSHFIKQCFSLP

For CCCCCCCCCCCCCCCC(=O)N[C@@H](CCC(=O)N[C@@H](CCC(=O)NCCCC[C@H](NC(=O)[C@H](CC(=O)O)NC(=O)[C@H](CO)NC(=O)[C@@H](NC(=O)[C@H](Cc1ccccc1)NC(=O)[C@@H](NC(=O)CNC(=O)[C@H](CCC(N)=O)NC(=O)[C@@H](CO)NC(=O)[C@@H](N)Cc1cnc[nH]1)[C@@H](C)O)[C@@H](C)O)C(=O)N[C@@H](CO)C(=O)N[C@@H](CCCCN)C(=O)N[C@@H](Cc1ccc(O)cc1)C(=O)N[C@@H](CC(C)C)C(=O)N[C@@H](CC(=O)O)C(=O)N[C@@H](C)C(=O)N[C@@H](CCCNC(=N)N)C(=O)N[C@@H](C)C(=O)N[C@@H](C)C(=O)N[C@@H](CCC(N)=O)C(=O)N[C@@H](CC(=O)O)C(=O)N[C@@H](Cc1ccccc1)C(=O)N[C@H](C(=O)N[C@@H](CCC(N)=O)C(=O)N[C@@H](Cc1c[nH]c2ccccc12)C(=O)N[C@@H](CC(C)C)C(=O)N[C@@H](CC(C)C)C(=O)N[C@@H](CC(=O)O)C(=O)N[C@H](C(N)=O)[C@@H](C)O)C(C)C)C(=O)O)C(=O)O, the Ratio EC50 (Macaca mulatta) was 0.8, the solubility [1] was “Insoluble” and the solubility [2] was > 20 mg/mL. It also gave a Ratio EC50 (Homo sapiens) of 0.9, an EC50 [3] of 7 pM and an EC50 [4] of 9 pM. For the same molecule, the solubility [5] was > 80 mg/mL, the Stability (Dipeptidyl peptidase 4) was “Stable” and the Activity (Rhesus monkey [6]) was 7.6%. The Activity (Rhesus monkey [7]) was 30%, the Activity (Rhesus monkey [8]) was “Active” and the “fold change (FC)” value (Rhesus monkey [9]) was >3. For the same molecule, the Activity (Rhesus monkey [10]) was 63%, the Activity (Rhesus monkey [11]) was 50% and the Activity (Rhesus monkey [12]) was 9.6. It also gave an AUC(0-inf) [13] of 1.05 µM·h, a clearance [14] of 0.42 mL/min/kg and a Vd [15] of 0.1 L/kg. For the same molecule, the half-life [16] was 3 h, the AUC(0-inf) [17] was 0.37 µM·h and the Cmax [18] was 25 nM. For the same molecule, the Tmax [19] was 5.3 h, the bioavailability [20] was 18% and the “fold change (FC)” value (Rhesus monkey [21]) was 2. For the same molecule, the AUC(0-inf) [22] was 0.4 µM·h, the clearance [23] was 0.12 mL/min/kg and the Vd [24] was 0.16 L/kg. The half-life [25] was 16 h, the AUC(0-inf) [26] was 1.25 µM·h and the Cmax [27] was 30 nM. For the same molecule, the Tmax [28] was 18 h, the bioavailability [29] was 63% and the “fold change (FC)” value (Rhesus monkey [30]) was >3. The Activity [31] was “Non-Toxic”, the Activity [32] was “Non-Toxic” and the Activity (Rhesus monkey [33]) was “Active”. The “fold change (FC)” value (Rhesus monkey [34]) was 4.
